Published values gathered from unrelated publications.
Each line is one published result; the experiments were not run side by side.
HTR1D: 5-hydroxytryptamine receptor 1D (HTR1D, Homo sapiens, UniProt P28221)
CYP2A6: Cytochrome P450 2A6 (CYP2A6, Homo sapiens, UniProt P11509)
Slc6a4: Sodium-dependent serotonin transporter (Slc6a4, Rattus norvegicus, UniProt P31652)

| target | test | conditions | quantity | value | SMILES |
| --- | --- | --- | --- | --- | --- |
| HTR1D | ligand displacement, radioligand | – | Ki | > 10 µM | O=C1c2ccccc2CCN1CCCCN1CCN(c2cccc(Cl)c2Cl)CC1 |
| Bromodomain-containing protein 4, BD2 (BRD4, Homo sapiens, UniProt O60885) | binding | – | Kd | 0.044 µM | CC(=O)N[C@H](C(=O)N1C[C@H](O)C[C@H]1C(=O)NCc1ccc(-c2scnc2C)cc1)C(C)(C)SCCCCCCNC(=O)C[C@@H]1N=C(c2ccc(Cl)cc2)c2c(sc(C)c2C)-n2c(C)nnc21 |
| CYP2A6 | enzyme activity, inhibitor | 6 min, pH 7.6 | Ki | > 25 µM | C#Cc1ccc(-c2cc(=O)c3ccccc3o2)cc1 |
| HTR1D | cell-free assay, radioligand | – | Ki | > 10 µM | CCCCN1CCC(COC(=O)c2ccc(N)c(OCF)c2)CC1 |
| CYP2A6 | enzyme activity, inhibitor | 6 min, pH 7.6 | Ki | > 25 µM | C#Cc1ccc2c(=O)cc(-c3ccccc3)oc2c1 |
| Bromodomain-containing protein 4, BD1 (BRD4, Homo sapiens, UniProt O60885) | binding, competition with immobilised ligand | – | Kd | 41 µM | Cc1cc2c(NC(=O)c3cccc(C(=O)O)c3)cccc2nn1 |
| Prostaglandin E synthase 3 (Homo sapiens, UniProt Q15185) | binding, MST | – | Kd | 1.18 µM | COc1cc(C2Oc3c(OC)cccc3C3CC(c4cc(C)ccc4O)=NN32)ccc1O (stereo not shown) |
| CYP2A6 | enzyme activity, inhibitor | 6 min, pH 7.6 | Ki | > 25 µM | C#Cc1cccc2oc(-c3ccccc3)cc(=O)c12 |
| Mu-type opioid receptor (OPRM1, Homo sapiens, UniProt P35372) | cell-free assay, radioligand | – | Ki | 3.5 µM | OC[C@@]12C[C@@H]1[C@@H](n1cnc3c(NC(C4CCCC4)C4CCCC4)nc(Cl)nc31)[C@H](O)[C@@H]2O |
| Tyrosine-protein kinase Yes (YES1, Homo sapiens, UniProt P07947) | binding, competition with immobilised ligand | – | Kd | 0.31 µM | Cc1cnc(-c2ccc(-c3ccc(NC(=O)Nc4c(F)cc(F)cc4F)cc3F)c3c2C(=O)NC3)[nH]1 |
| CYP2A6 | enzyme activity, inhibitor | 6 min, pH 7.6 | Ki | > 25 µM | C#Cc1ccc2cc(-c3ccccc3)c(=O)oc2c1 |
| PYL1 (Arabidopsis thaliana, UniProt Q8VZS8) | binding, MST | – | Kd | 63.7 µM | CC1=CC(=O)CC(C)(C)[C@@]1(O)/C=C/C(C)=C\C(=O)O |
| Slc6a4 | ligand displacement, radioligand | – | Ki | > 20 µM | c1ccc(-n2nnnc2N2CCNCC2)cc1 |
| Far upstream element-binding protein 2 (KHSRP, Homo sapiens, UniProt Q92945) | binding | lysate | Kd | 0.026 µM | Cc1cc2nc3c(=O)[nH]c(=O)nc-3n(C[C@H](O)[C@H](O)[C@H](O)COP(=O)(O)OP(=O)(O)OC[C@H]3O[C@@H](n4cnc5c(N)ncnc54)[C@H](O)[C@@H]3O)c2cc1C |
| Slc6a4 | ligand displacement, radioligand | – | Ki | 0.305 µM | CN(C)c1ccc(C(CNC(=O)c2ccc(Br)cc2)N(C)C)cc1 (stereo not shown) |
| mpl (Escherichia coli, UniProt P37773) | binding, ITC | – | Kd | 752 µM | Nc1nc2c(ncn2[C@@H]2O[C@H](COP(=O)(O)OP(=O)(O)O)[C@@H](OP(=O)(O)OP(=O)(O)O)[C@H]2O)c(=O)[nH]1 |
